Test results as given in ChEMBL document CHEMBL3804796, “Discovery of Novel 3,3-Disubstituted Piperidines as Orally Bioavailable, Potent, and Efficacious HDM2-p53 Inhibitors” (ACS Med Chem Lett, 2016).
Converted amounts (≈) assume the structure as drawn.

Key:
[1] = biological target: T1, Tumour suppressor p53/oncoprotein Mdm2 (Homo sapiens, UniProt Q00987); assay: Inhibition of human recombinant His-tagged MDM2 (1 to 118 residues) interaction with FAM-tagged p53-based peptide (unknown origin) incubated for 15 mins by fluorescence polarization assay; assay type: protein assay
T1 sequence (P04637 whole entry, the tested form may be a part): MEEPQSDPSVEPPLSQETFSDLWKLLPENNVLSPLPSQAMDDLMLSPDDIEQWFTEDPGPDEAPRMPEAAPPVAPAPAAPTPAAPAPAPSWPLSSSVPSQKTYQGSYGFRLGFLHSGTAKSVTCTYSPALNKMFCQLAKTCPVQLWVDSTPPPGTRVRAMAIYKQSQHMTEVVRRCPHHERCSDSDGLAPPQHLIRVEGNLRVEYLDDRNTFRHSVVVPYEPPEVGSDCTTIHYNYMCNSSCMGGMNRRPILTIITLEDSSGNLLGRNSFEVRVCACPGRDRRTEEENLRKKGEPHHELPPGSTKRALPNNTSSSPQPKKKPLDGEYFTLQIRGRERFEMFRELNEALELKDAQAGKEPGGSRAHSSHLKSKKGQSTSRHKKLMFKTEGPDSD
T1 sequence (Q00987 whole entry, the tested form may be a part): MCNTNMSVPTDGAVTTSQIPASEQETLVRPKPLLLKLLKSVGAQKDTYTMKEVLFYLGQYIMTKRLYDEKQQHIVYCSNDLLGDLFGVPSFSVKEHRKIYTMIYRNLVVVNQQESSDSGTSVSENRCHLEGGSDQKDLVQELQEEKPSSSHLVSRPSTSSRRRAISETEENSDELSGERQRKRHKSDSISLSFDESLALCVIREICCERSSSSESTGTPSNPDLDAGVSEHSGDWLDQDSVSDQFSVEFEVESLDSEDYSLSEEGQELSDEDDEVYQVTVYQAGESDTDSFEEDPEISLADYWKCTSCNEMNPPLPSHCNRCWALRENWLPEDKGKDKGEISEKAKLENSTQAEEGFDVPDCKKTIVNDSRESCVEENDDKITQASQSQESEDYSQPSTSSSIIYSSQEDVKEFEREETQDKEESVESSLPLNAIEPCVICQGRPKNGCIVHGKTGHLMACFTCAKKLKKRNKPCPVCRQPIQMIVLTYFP

[2] = Antiproliferative activity against human SJSA1 cells expressing wild type p53 after 72 hrs by CellTitre-Glo assay; conditions: SJSA-1, 72 h
[3] = Intrinsic clearance in human liver microsomes; assay type: ADME; conditions: read-out: CLH
Mus musculus = assay: Dose normalized AUC (0 to 24 hrs) in mouse at 1 mg/kg, po administered as single dose; assay type: ADME, organism-based; conditions: in vivo
In short: (§1)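 Single oral dose of 1 mg/kg. Vehicle was 20% HPBCD for mouse and 0.4% HPMC for dog and monkey. Plasma AUC over 0–24 h, dose-normalized, reported in μM·h.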

[4] = Permeability from apical to basolateral side in human Caco2 cells; assay type: ADME, cell-based; conditions: Caco-2, read-out: permeability
[5] = Oral bioavailability in mouse at 20 mg/kg; assay type: ADME, organism-based; conditions: in vivo
[6] = AUC in mouse at 20 mg/kg, po or 2 mg/kg, iv; assay type: ADME, organism-based; conditions: in vivo
A2780 = assay: Antitumor activity against human A2780 cells xenografted in nude mouse harboring wild type p53 assessed as tumor growth inhibition at 40 mg/kg, ip once weekly for 15 days relative to control; conditions: 360 h, read-out: TGI
[7] = biological target: T1, Tumour suppressor p53/oncoprotein Mdm2; assay: Inhibition of MDM2/p53 interaction in human HCT116 cells assessed as activation of p53 transcription by luciferase reporter gene assay; assay type: cell-based, HCT-116
In short: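 p53 transcriptional activation measured in HCT116 cells with a p53 response element–driven luciferase reporter (P53RE-Luc).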

[8] = Solubility of compound in pH 7.4 phosphate buffer; assay type: physicochemical
Canis familiaris = assay: Dose normalized AUC (0 to 24 hrs) in dog at 1 mg/kg, po administered as single dose; assay type: ADME, organism-based, Canis lupus familiaris; conditions: in vivo; in short: as §1
[9] = Antiproliferative activity against human HCT116 cells expressing wild type p53 after 72 hrs by CellTitre-Glo assay; assay type: functional, cell-based; conditions: HCT-116, 72 h
In short: (§2)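 Cancer cell lines of known p53 coding-region status (checked by direct sequencing) were exposed to the compound for 72 h. Viability was read with CellTiter-Glo, and the IC50 was taken from these readings.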

SJSA-1 = assay: Induction of apoptosis in human SJSA1 cells assessed as caspase 3/7 activation; assay type: functional, cell-based
Rhesus monkey = assay: Dose normalized AUC (0 to 24 hrs) in monkey at 1 mg/kg, po administered as single dose; assay type: ADME, organism-based, Macaca mulatta; conditions: in vivo; in short: as §1
[10] = Antiproliferative activity against p53 null human H1299 cells after 72 hrs by CellTitre-Glo assay; assay type: functional, cell-based; conditions: NCI-H1299, 72 h; in short: as §2
SK-UT-1 = assay: Antiproliferative activity against human SK-UT-1 cells harboring mutant p53 after 72 hrs by CellTitre-Glo assay; assay type: functional, cell-based; conditions: SK-UT-1, 72 h; in short: as §2
A549 = assay: Antitumor activity against human A549 cells xenografted in nude mouse assessed as tumor growth inhibition at 20 mg/kg, ip once weekly for 30 days relative to control; assay type: functional; conditions: 720 h, read-out: TGI
In short: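 Mice bearing A549 NSCLC xenografts. The test agent was given orally, either daily or intermittently (daily for 3 days, then 4 days off). Paclitaxel was given at 20 mg/kg ip weekly, alone or in combination. Read-out was tumor growth inhibition.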

| Compound | IC50 [1] | IC50 [2] | other results |
| --- | --- | --- | --- |
| CCC[C@@H]1N(C(=O)c2cnccc2C(F)(F)F)CCC[C@]1(Oc1csc(C(F)(F)F)c1)C(=O)N1CCN(c2ccccc2OCC2(CC(=O)O)CC2)CC1 (single isomer, unassigned) | 33 nM | – | – |
| CCC[C@H]1N(C(=O)c2cnccc2C(F)(F)F)CCC[C@@]1(Oc1csc(C(F)(F)F)c1)C(=O)N1CCN(c2ccccc2OCCCCC(=O)O)CC1 | 7 nM | 170 nM | – |
| CCC[C@H]1N(C(=O)c2cnccc2C(F)(F)F)CCC[C@@]1(Oc1csc(C(F)(F)F)c1)C(=O)N1CCN(c2ccccc2OC(C)(C)C(=O)O)CC1 | 11 nM | 80 nM | – |
| CCC[C@@H]1N(C(=O)c2cnccc2C(F)(F)F)CCC[C@]1(Oc1ccc(C(F)(F)F)cc1)C(=O)N1CCN(c2ccccc2OCCO)CC1 (single isomer, unassigned) | 40 nM | 460 nM | CLint scaled [3]: 23 mL/min/kg; AUC/dose (Mus musculus): 1.2 µM·h; Papp A→B [4]: 9.9 ×10⁻⁶ cm/s; bioavailability [5]: 92%; AUC [6]: 8.7 µM·h |
| CCC[C@H]1N(C(=O)c2cnccc2C(F)(F)F)CCC[C@@]1(Oc1csc(C(F)(F)F)c1)C(=O)N1CCN(c2ccccc2OCC(=O)O)CC1 | 2 nM | 1100 nM | AUC/dose (Mus musculus): 0.02 µM·h; Papp A→B [4]: 0.7 ×10⁻⁶ cm/s |
| COCCOc1ccccc1N1CCN(C(=O)[C@]2(Oc3ccc(C(F)(F)F)cc3)CCCN(C(=O)c3cnccc3C(F)(F)F)[C@@H]2CCO)CC1 | – | 530 nM | – |
| CCC[C@H]1N(C(=O)c2cnccc2C(F)(F)F)CCC[C@@]1(Oc1cc(C(F)(F)F)sc1C)C(=O)N1CCN(c2ccccc2OCCO)CC1 | 470 nM | – | – |
| CCC[C@@H]1N(C(=O)c2cnccc2C(F)(F)F)CCC[C@]1(Oc1csc(C(F)(F)C(F)(F)F)c1)C(=O)N1CCN(c2ccccc2OCCO)CC1 (single isomer, unassigned) | 25 nM | 1100 nM | – |
| CCC[C@@H]1N(C(=O)c2cnccc2C(F)(F)F)CCC[C@]1(Oc1nc(C(F)(F)F)cs1)C(=O)N1CCN(c2ccccc2OCCO)CC1 (racemic) | 1100 nM | – | – |
| CC(=O)O[C@@]12CO[C@@H]1C[C@H](O)[C@@]1(C)C(=O)[C@H](O)C3=C(C)[C@@H](OC(=O)[C@H](O)[C@@H](NC(=O)OC(C)(C)C)c4ccccc4)C[C@@](O)([C@@H](OC(=O)c4ccccc4)[C@H]21)C3(C)C [DOCETAXEL ANHYDROUS] | – | – | inhibition in vivo at 40 mg/kg (A2780): 53% |
| CCC[C@@H]1N(C(=O)c2cnccc2C(F)(F)F)CCC[C@]1(Oc1cc(C(F)(F)F)cs1)C(=O)N1CCN(c2ccccc2OCCO)CC1 (racemic) | 170 nM | – | – |
| CCC[C@H]1N(C(=O)c2cnccc2C(F)(F)F)CCC[C@@]1(Oc1csc(C(F)(F)F)c1)C(=O)N1CCN(c2ccccc2OCC(C)(C)O)CC1 | 23 nM | 600 nM | – |
| CCC[C@@H]1N(C(=O)c2cnccc2C(F)(F)F)CCC[C@]1(Oc1csc(C(F)(F)F)c1)C(=O)N1CCN(c2ccccc2OCC(=O)NC)CC1 (single isomer, unassigned) | 4 nM | 110 nM | EC50 [7]: 400 nM; solubility [8]: 12 µM (≈ 8.9 µg/mL); CLint scaled [3]: 13 mL/min/kg; AUC/dose (Mus musculus): 2 µM·h; AUC/dose (Canis familiaris): 0.2 µM·h; IC50 [9]: 470 nM; IC50 (SJSA-1): 300 nM; Papp A→B [4]: 18.1 ×10⁻⁶ cm/s; AUC/dose (Rhesus monkey): 0.3 µM·h; IC50 [10]: > 17000 nM; IC50 (SK-UT-1): > 10000 nM |
| CCC[C@@H]1N(C(=O)c2cnccc2C(F)(F)F)CCC[C@]1(Oc1csc(C(F)(F)F)c1)C(=O)N1CCN(c2ccccc2OCCC(C)(C)C(=O)O)CC1 (single isomer, unassigned) | 10 nM | 280 nM | – |
| COc1ccc(C2=N[C@@H](c3ccc(Cl)cc3)[C@@H](c3ccc(Cl)cc3)N2C(=O)N2CCNC(=O)C2)c(OC(C)C)c1 [NUTLIN-3] | – | 1900 nM | – |
| CCC[C@H]1N(C(=O)c2cnccc2C(F)(F)F)CCC[C@@]1(Oc1csc(C(F)(F)F)c1)C(=O)N1CCN(c2ccccc2OC(C)(C)CO)CC1 | 25 nM | 1100 nM | – |
| CCC[C@H]1N(C(=O)c2cnccc2C(F)(F)F)CCC[C@@]1(Oc1csc(C(F)(F)F)c1C)C(=O)N1CCN(c2ccccc2OCCO)CC1 | 58 nM | – | – |
| CC(=O)O[C@H]1C(=O)[C@@]2(C)[C@H]([C@H](OC(=O)c3ccccc3)[C@]3(O)C[C@H](OC(=O)[C@H](O)[C@@H](NC(=O)c4ccccc4)c4ccccc4)C(C)=C1C3(C)C)[C@]1(OC(C)=O)CO[C@@H]1C[C@@H]2O [PACLITAXEL] | – | – | inhibition in vivo at 20 mg/kg (A549): 54% |
| CCC[C@H]1N(C(=O)c2cnccc2C(F)(F)F)CCC[C@@]1(Oc1csc(C(F)(F)F)c1Cl)C(=O)N1CCN(c2ccccc2OCCO)CC1 | 130 nM | – | – |
| COc1ccccc1N1CCN(C(=O)C2(Oc3ccc(C(F)(F)F)cc3)CCCN(C(=O)c3cnccc3C(F)(F)F)C2)CC1 (stereo not given) | – | 5500 nM | – |
| CCC[C@H]1N(C(=O)c2cnccc2C(F)(F)F)CCC[C@@]1(Oc1csc(C(F)(F)F)c1)C(=O)N1CCN(c2ccccc2OCC(C)(C)C(=O)O)CC1 | 4 nM | 260 nM | – |
| CCC[C@@H]1N(C(=O)c2cnccc2C(F)(F)F)CCC[C@]1(Oc1csc(C(F)(F)F)c1)C(=O)N1CCN(c2ccccc2OCCO)CC1 (single isomer, unassigned) | 15 nM | 180 nM | EC50 [7]: 400 nM; solubility [8]: 10 µM (≈ 7.15 µg/mL); CLint scaled [3]: 14 mL/min/kg; AUC/dose (Mus musculus): 2 µM·h; AUC/dose (Canis familiaris): 0.2 µM·h; IC50 [9]: 390 nM; IC50 (SJSA-1): 300 nM; AUC/dose (Rhesus monkey): 0.3 µM·h; IC50 [10]: > 17000 nM; IC50 (SK-UT-1): > 17000 nM |
| CCC[C@@H]1N(C(=O)c2cnccc2C(F)(F)F)CCC[C@]1(Oc1cc(C(F)(F)F)n(C)n1)C(=O)N1CCN(c2ccccc2OCCO)CC1 (racemic) | 6300 nM | – | – |
| CCC[C@H]1N(C(=O)c2cnccc2C(F)(F)F)CCC[C@@]1(Oc1cccs1)C(=O)N1CCN(c2ccccc2OCCO)CC1 (racemic) | 2900 nM | – | – |
| CCC[C@H]1N(C(=O)c2cnccc2C(F)(F)F)CCC[C@@]1(Oc1cc(I)cs1)C(=O)N1CCN(c2ccccc2OCCO)CC1 (racemic) | 90 nM | – | – |
| C=CC[C@H]1N(C(=O)c2cnccc2C(F)(F)F)CCC[C@@]1(Oc1cc(C2CC2)cs1)C(=O)N1CCN(c2ccccc2OCCCC(=O)O)CC1 | 3500 nM | – | – |
